Test results reported in ChEMBL document CHEMBL3046406, “Herbicidal potential of ophiobolins produced by Drechslera gigantea” (2006).
Calls of active or inactive are those of the source. No cut-off for these calls is given here.

Tested on: Echinochloa crus-galli
Experiment: Herbicidal activity against Echinochloa crus-galli (barnyard grass) assessed as diameter of leaf necrosis at 250 ug/ml measured after 2 days post compound treatment by leaf puncture assay
Type: functional
Procedure, shortened: (§1)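 Detached leaf segments (about 5 cm) from young greenhouse-grown plants, each with a superficial puncture lesion (0.5 mm) made by glass capillary. Compound dissolved in DMSO, diluted with distilled water (final DMSO 2%), 8 µL droplet applied. Segments held on moist filter paper at 25 °C under continuous fluorescent light (10000 lux). DMSO droplets as control. Necrosis scored visually on a 0–3 scale at day 2.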

SMILES	Activity [mm]
CC(C)=C[C@H]1C[C@H](C)[C@]2(CC[C@]3(C)C[C@H]4[C@H](C(=O)C[C@@]4(C)O)/C(C=O)=C\C[C@H]32)O1 [OPHIOBOLIN A]	>3

Tested on: Chenopodium album
Experiment: Herbicidal activity against Chenopodium album assessed as diameter of leaf necrosis at 250 ug/ml measured after 2 days post compound treatment by leaf puncture assay
Type: functional
Procedure, shortened: as §1

SMILES	Activity [mm]
CC(C)=C[C@H]1C[C@H](C)[C@]2(CC[C@]3(C)C[C@H]4[C@H](C(=O)C[C@@]4(C)O)/C(C=O)=C\C[C@H]32)O1 [OPHIOBOLIN A]	>3

Tested on: Convolvulus arvensis
Experiment: Herbicidal activity against Convolvulus arvensis assessed as diameter of leaf necrosis at 100 ug/ml measured after 2 days post compound treatment by leaf puncture assay
Type: functional
Procedure, shortened: as §1

SMILES	Activity [mm]
CC(C)=C[C@H]1C[C@H](C)[C@]2(CC[C@]3(C)C[C@H]4[C@H](C(=O)C[C@@]4(C)O)/C(C=O)=C\C[C@H]32)O1 [OPHIOBOLIN A]	2

Tested on: Sonchus oleraceus
Experiment: Herbicidal activity against Sonchus oleraceus assessed as diameter of leaf necrosis at 250 ug/ml measured after 2 days post-compound treatment by leaf puncture assay
Type: functional
Procedure, shortened: as §1

SMILES	Activity [mm]
CC(C)=C[C@H]1C[C@H](C)[C@]2(CC[C@]3(C)C[C@H]4[C@H](C(=O)C[C@@]4(C)O)/C(C=O)=C\C[C@H]32)O1 [OPHIOBOLIN A]	>3

Tested on: Phalaris canariensis
Experiment: Herbicidal activity against Phalaris canariensis assessed as diameter of leaf necrosis at 250 ug/ml measured after 2 days post compound treatment by leaf puncture assay
Type: functional
Procedure, shortened: as §1

SMILES	Activity [mm]
CC(C)=C[C@H]1C[C@H](C)[C@]2(CC[C@]3(C)C[C@H]4[C@H](C(=O)C[C@@]4(C)O)/C(C=O)=C\C[C@H]32)O1 [OPHIOBOLIN A]	>3

Tested on: Convolvulus arvensis
Experiment: Herbicidal activity against Convolvulus arvensis assessed as diameter of leaf necrosis at 50 ug/ml measured after 2 days post compound treatment by leaf puncture assay
Type: functional
Procedure, shortened: as §1

SMILES	Activity [mm]
CC(C)=C[C@H]1C[C@H](C)[C@]2(CC[C@]3(C)C[C@H]4[C@H](C(=O)C[C@@]4(C)O)/C(C=O)=C\C[C@H]32)O1 [OPHIOBOLIN A]	2

Tested on: Oloptum miliaceum
Experiment: Herbicidal activity against Piptatherum miliaceum assessed as diameter of leaf necrosis at 250 ug/ml measured after 2 days post compound treatment by leaf puncture assay
Type: functional
Procedure, shortened: as §1

SMILES	Activity [mm]
CC(C)=C[C@H]1C[C@H](C)[C@]2(CC[C@]3(C)C[C@H]4[C@H](C(=O)C[C@@]4(C)O)/C(C=O)=C\C[C@H]32)O1 [OPHIOBOLIN A]	>3

Tested on: Chenopodium album
Experiment: Herbicidal activity against Chenopodium album assessed as diameter of leaf necrosis at 100 ug/ml measured after 2 days post compound treatment by leaf puncture assay
Type: functional
Procedure, shortened: as §1

SMILES	Activity [mm]
CC(C)=C[C@H]1C[C@H](C)[C@]2(CC[C@]3(C)C[C@H]4[C@H](C(=O)C[C@@]4(C)O)/C(C=O)=C\C[C@H]32)O1 [OPHIOBOLIN A]	2

Tested on: Amaranthus retroflexus
Experiment: Herbicidal activity against Amaranthus retroflexus assessed as diameter of leaf necrosis at 250 ug/ml measured after 2 days post compound treatment by leaf puncture assay
Type: functional
Procedure, shortened: as §1

SMILES	Activity [mm]
CC(C)=C[C@H]1C[C@H](C)[C@]2(CC[C@]3(C)C[C@H]4[C@H](C(=O)C[C@@]4(C)O)/C(C=O)=C\C[C@H]32)O1 [OPHIOBOLIN A]	>3

Tested on: Sonchus oleraceus
Experiment: Herbicidal activity against Sonchus oleraceus assessed as diameter of leaf necrosis at 100 ug/ml measured after 2 days post-compound treatment by leaf puncture assay
Type: functional
Procedure, shortened: as §1

SMILES	Activity [mm]
CC(C)=C[C@H]1C[C@H](C)[C@]2(CC[C@]3(C)C[C@H]4[C@H](C(=O)C[C@@]4(C)O)/C(C=O)=C\C[C@H]32)O1 [OPHIOBOLIN A]	>3

Tested on: Echinochloa crus-galli
Experiment: Herbicidal activity against Echinochloa crus-galli (barnyard grass) assessed as diameter of leaf necrosis at 50 ug/ml measured after 2 days post compound treatment by leaf puncture assay
Type: functional
Procedure, shortened: as §1

SMILES	Activity [mm]
CC(C)=C[C@H]1C[C@H](C)[C@]2(CC[C@]3(C)C[C@H]4[C@H](C(=O)C[C@@]4(C)O)/C(C=O)=C\C[C@H]32)O1 [OPHIOBOLIN A]	>3

Tested on: Cynodon dactylon
Experiment: Herbicidal activity against Cynodon dactylon assessed as diameter of leaf necrosis at 250 ug/ml measured after 2 days post compound treatment by leaf puncture assay
Type: functional
Procedure, shortened: as §1

SMILES	Activity [mm]
CC(C)=C[C@H]1C[C@H](C)[C@]2(CC[C@]3(C)C[C@H]4[C@H](C(=O)C[C@@]4(C)O)/C(C=O)=C\C[C@H]32)O1 [OPHIOBOLIN A]	1

Tested on: Diplotaxis erucoides
Experiment: Herbicidal activity against Diplotaxis erucoides assessed as diameter of leaf necrosis at 50 ug/ml measured after 2 days post compound treatment by leaf puncture assay
Type: functional
Procedure, shortened: as §1

SMILES	Activity [mm]
CC(C)=C[C@H]1C[C@H](C)[C@]2(CC[C@]3(C)C[C@H]4[C@H](C(=O)C[C@@]4(C)O)/C(C=O)=C\C[C@H]32)O1 [OPHIOBOLIN A]	2

Tested on: Setaria viridis
Experiment: Herbicidal activity against Setaria viridis assessed as diameter of leaf necrosis at 100 ug/ml measured after 2 days post compound treatment by leaf puncture assay
Type: functional
Procedure, shortened: as §1

SMILES	Activity [mm]
CC(C)=C[C@H]1C[C@H](C)[C@]2(CC[C@]3(C)C[C@H]4[C@H](C(=O)C[C@@]4(C)O)/C(C=O)=C\C[C@H]32)O1 [OPHIOBOLIN A]	>3

Tested on: Bromus sterilis
Experiment: Herbicidal activity against Bromus sterilis assessed as diameter of leaf necrosis at 250 ug/ml measured after 2 days post compound treatment by leaf puncture assay
Type: functional
Procedure, shortened: as §1

SMILES	Activity [mm]
CC(C)=C[C@H]1C[C@H](C)[C@]2(CC[C@]3(C)C[C@H]4[C@H](C(=O)C[C@@]4(C)O)/C(C=O)=C\C[C@H]32)O1 [OPHIOBOLIN A]	>3

Tested on: Phalaris canariensis
Experiment: Herbicidal activity against Phalaris canariensis assessed as diameter of leaf necrosis at 50 ug/ml measured after 2 days post compound treatment by leaf puncture assay
Type: functional
Procedure, shortened: as §1

SMILES	Activity [mm]
CC(C)=C[C@H]1C[C@H](C)[C@]2(CC[C@]3(C)C[C@H]4[C@H](C(=O)C[C@@]4(C)O)/C(C=O)=C\C[C@H]32)O1 [OPHIOBOLIN A]	>3

Tested on: Cynodon dactylon
Experiment: Herbicidal activity against Cynodon dactylon assessed as diameter of leaf necrosis at 100 ug/ml measured after 2 days post compound treatment by leaf puncture assay
Type: functional
Procedure, shortened: as §1

SMILES	Activity
CC(C)=C[C@H]1C[C@H](C)[C@]2(CC[C@]3(C)C[C@H]4[C@H](C(=O)C[C@@]4(C)O)/C(C=O)=C\C[C@H]32)O1 [OPHIOBOLIN A]	inactive

Tested on: Digitaria sanguinalis
Experiment: Herbicidal activity against Digitaria sanguinalis (hairy crabgrass) assessed as diameter of leaf necrosis at 100 ug/ml measured after 2 days post compound treatment by leaf puncture assay
Type: functional
Procedure, shortened: as §1

SMILES	Activity [mm]
CC(C)=C[C@H]1C[C@H](C)[C@]2(CC[C@]3(C)C[C@H]4[C@H](C(=O)C[C@@]4(C)O)/C(C=O)=C\C[C@H]32)O1 [OPHIOBOLIN A]	>3

Tested on: Amaranthus retroflexus
Experiment: Herbicidal activity against Amaranthus retroflexus assessed as diameter of leaf necrosis at 100 ug/ml measured after 2 days post compound treatment by leaf puncture assay
Type: functional
Procedure, shortened: as §1

SMILES	Activity [mm]
CC(C)=C[C@H]1C[C@H](C)[C@]2(CC[C@]3(C)C[C@H]4[C@H](C(=O)C[C@@]4(C)O)/C(C=O)=C\C[C@H]32)O1 [OPHIOBOLIN A]	2
